Screening results from PubChem.
An excerpt weighted towards active compounds, which were near 2.2% of everything screened.
SIRT5 block = blocks human SIRT5 desuccinylation of peptide; Q9NXA8; Purified SirT5, succinyl-peptide AMC, trypsin-coupled fluorescence; inhibition, % at 15 µM; actives 1.1% (n = 330,000); in the data active = inhibition above about 15%
Target sequence (Q9NXA8 whole entry, looked up): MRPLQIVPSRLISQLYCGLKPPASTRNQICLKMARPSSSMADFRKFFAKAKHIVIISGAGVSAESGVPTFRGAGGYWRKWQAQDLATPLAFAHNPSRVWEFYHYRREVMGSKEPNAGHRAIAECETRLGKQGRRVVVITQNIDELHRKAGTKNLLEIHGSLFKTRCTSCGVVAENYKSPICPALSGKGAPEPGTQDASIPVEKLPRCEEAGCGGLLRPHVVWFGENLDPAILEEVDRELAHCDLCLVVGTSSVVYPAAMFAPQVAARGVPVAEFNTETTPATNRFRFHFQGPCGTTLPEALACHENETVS
ERAP1 inh = inhibitors of human ERAP1 aminopeptidase | actives 0.15% (n = 340,000) | recombinant ERAP1, Leu-AMC fluorescence, 60 min | inhibition, % at 10.7 µM | Q9NZ08;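 active = mean replicate inhibition of at least 30%, or all replicates individually reaching that 30% level; inactive = mean below 30% and not every replicate reaching it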
FGF22 binding = binders of recombinant human FGF22 by thermal shift; Q9HCT0; SYPRO orange fluorescence; percent of sucrose octasulfate shift, DMSO zero; activity (Tm shift, normalised), % at 9.99 µM; actives 1.5% (n = 340,000); AID 651658;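 active = mean Tm shift, scaled 0 neutral to 100 positive control, at about 1.3% or above, every replicate too, limit read from the data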
Target sequence (Q9HCT0 whole entry, looked up): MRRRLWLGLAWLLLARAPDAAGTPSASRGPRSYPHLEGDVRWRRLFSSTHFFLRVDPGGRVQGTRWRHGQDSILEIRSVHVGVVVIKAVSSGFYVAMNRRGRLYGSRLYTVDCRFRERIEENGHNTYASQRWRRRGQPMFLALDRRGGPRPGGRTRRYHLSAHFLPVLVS
PGC1a acetyl inh = modulators of PGC1a acetylation | AID 651687 | actives 0.17% (n = 350,000) | U2OS PGC1a acetylation, AlphaScreen anti-acetyl-lysine; with virally co-expressed GCN5 acetyltransferase | inhibition, % at 15.6 µM;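 active = every replicate shows inhibition of at least 40%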
FN deposit inh = fibronectin deposition inhibition; AH1F fibroblasts, Alexa488-fibronectin deposition fluorescence, overnight; actives 0.086% (n = 350,000); inhibition, % at 12.6 µM;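 active = mean inhibition across replicates of 30% or more, regardless of how many single replicates reach that level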
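Material: AH1F fibroblast monolayer depositing Alexa488-labelled fibronectin into matrix / Amount: 10000 AH1F cells per well / Signal: fluorescence 485/525 nm / Medium: DMEM, 2% serum / Compound: single dose, pinned / Incubation: 1 h cell adhesion before compound, then overnight fibronectin incubation / Reagent: Alexa488-FN, 24 nM final / Read-out: inhibition of fibronectin deposition signal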
Each line names hits and unclear results; the compound was inactive in the other large screens; ! = a repeat was not active.

C/C(N)=C(/C#N)C(=O)CSc1nnc(Nc2c(C)cccc2C)s1	FGF22 binding 43 (no result: SIRT5 block)
O=C(Nc1nc(-c2cc3ccccc3o2)cs1)c1ccc(S(=O)(=O)N2CCCC2)cc1	FGF22 binding 42.9
COC(=O)CN1CC(=O)N(c2ccccc2)C1=S	FGF22 binding 43 (no result: PGC1a acetyl inh)
COc1ccc(CN(C)C[C@H]2Oc3ccc(NS(=O)(=O)c4ccccc4)cc3CC(=O)N([C@@H](C)CO)C[C@@H]2C)cc1	SIRT5 block 16.7 (no result: FN deposit inh)
COc1ccc(C(=O)Cc2ccccc2C(=O)O)cc1	none (no result: PGC1a acetyl inh, FN deposit inh)
COc1ccc(NS(=O)(=O)c2cc(NC(=O)c3cc(=O)c4ccccc4o3)ccc2OC)cc1	FGF22 binding 43 (no result: PGC1a acetyl inh)
COc1ccc(CC2(CO)CCN(Cc3ccc4nsnc4c3)CC2)cc1	FGF22 binding 43.5 (no result: PGC1a acetyl inh)
C[C@H](CO)N1C[C@H](C)[C@H](CN(C)C(=O)c2ccccc2F)Oc2ncc(Br)cc2C1=O	SIRT5 block 26!
O=C(C1CCOCC1)N1C[C@@H]2[C@H](c3ccccc31)[C@@H](CO)N2Cc1ccccc1F	none (no result: FN deposit inh)
O=Cc1ccc(-c2ccccc2C(=O)O)o1	FGF22 binding 43
O=C(CCOc1ccccc1)Nc1ccnn1C1CCN(Cc2ccc(CO)o2)CC1	FGF22 binding 2.5 (no result: PGC1a acetyl inh)
COc1ccc(C(=O)OC(C)CN2CCN(C)CC2)cc1 (stereo not given)	none (no result: PGC1a acetyl inh)
CN1C(=O)c2cc(NC(=O)Nc3ccc(Cl)cc3)ccc2OC[C@H]2O[C@H](CC(=O)O)CC[C@H]21	none (no result: FGF22 binding)
COCC#Cc1cnc2c(c1)C(=O)N([C@@H](C)CO)C[C@@H](C)[C@@H](CN(C)C(=O)c1ccc(F)cc1)O2	SIRT5 block 31
CCN(CC)c1ccc(C(=O)N/N=C/c2ccccc2OC(F)F)cc1	FN deposit inh 41 (no result: PGC1a acetyl inh)
C[C@H](O)C#Cc1ccc2c(c1)O[C@@H](CN(C)CC1CC1)[C@H](C)CN([C@H](C)CO)S2(=O)=O	none (no result: SIRT5 block, ERAP1 inh, FGF22 binding, FN deposit inh)
CCCN1C[C@H](C)[C@H](OC)CN(C)C(=O)c2cc(NC(=O)c3ccc(F)cc3)ccc2OC[C@H]1C	SIRT5 block 16
Cc1ccc(S(=O)(=O)Nc2ccc3c(c2)C(=O)N([C@@H](C)CO)C[C@@H](C)[C@H](CN(C)C(=O)Cc2ccccc2)OCCCC[C@H](C)O3)cc1	none (no result: FGF22 binding)
O=C(CCNS(=O)(=O)c1ccc(Br)s1)NC1CCCC1	SIRT5 block 20.1 (no result: FGF22 binding, FN deposit inh)
O=C1ON=C(c2ccc(Cl)c([N+](=O)[O-])c2)/C1=C/c1cccc([N+](=O)[O-])c1O	ERAP1 inh 98.6 (no result: PGC1a acetyl inh)
C[C@@H]1CCCCO[C@@H](CN(C)Cc2ccc(C(F)(F)F)cc2)[C@@H](C)CN([C@@H](C)CO)C(=O)c2cc(NS(=O)(=O)c3ccc(Cl)cc3)ccc2O1	SIRT5 block 16
COc1ccc(CN2[C@H](CO)[C@H]3c4ccccc4N(C(=O)NC(C)C)C[C@H]32)cc1	none
CCCC#Cc1ccc2c(c1)O[C@H](CN(C)C(=O)c1ccccc1F)[C@@H](C)CN([C@@H](C)CO)S2(=O)=O	SIRT5 block 18.5
CCCN1C[C@@H](C)[C@@H](OC)CN(C)C(=O)c2cc(NS(C)(=O)=O)ccc2OC[C@@H]1C	none (no result: SIRT5 block, ERAP1 inh, FGF22 binding)
C[C@H]1CN([C@@H](C)CO)C(=O)c2cccc(NC(=O)Nc3ccc(F)cc3)c2O[C@H]1CN(C)CC1CCCCC1	none
COc1ccccc1-c1ccc2c(c1)O[C@H](CN(C)S(=O)(=O)c1ccccc1)[C@@H](C)CN([C@@H](C)CO)S2(=O)=O	SIRT5 block 19.7
Cc1ccc(S(=O)(=O)/N=C2\C=C(Nc3ccc(O)cc3)C(=O)c3ccccc32)cc1	PGC1a acetyl inh 86.5 (no result: SIRT5 block, ERAP1 inh, FGF22 binding, FN deposit inh)
CCc1ccc([C@@H]2CC=C(C(=O)O)[C@H](c3ccccc3)N2S(=O)(=O)c2ccc(C)cc2)cc1	none
CCCN(C)C[C@H]1Oc2cc(C#CCC3CCCC3)ccc2S(=O)(=O)N([C@H](C)CO)C[C@@H]1C	SIRT5 block 19 (no result: FN deposit inh)
COCC(=O)N1C[C@@H](C)[C@@H](OC)CN(C)C(=O)c2cc(NC(=O)c3ccc(F)cc3)ccc2OC[C@@H]1C	none
C[C@H](CO)N1C[C@H](C)[C@@H](CN(C)S(=O)(=O)c2ccc(Cl)cc2)OCCCC[C@H](C)Oc2ccc(NC(=O)Nc3cccc4ccccc34)cc2C1=O	none (no result: FGF22 binding)
CCCNC(=O)C12CCC(C)(C(=O)O1)C2(C)C (stereo not given)	none (no result: ERAP1 inh)
C[C@@H]1CN([C@@H](C)CO)S(=O)(=O)c2ccc(C#CC3CC3)cc2O[C@H]1CN(C)C(=O)c1ccccc1	none
CC(=O)Nc1sc2c(c1-c1nc3ccccc3s1)CN(C(C)C)CC2	PGC1a acetyl inh 52
C[C@H]1CN([C@@H](C)CO)C(=O)c2cc(Br)cnc2O[C@H]1CN(C)C(=O)c1ccccn1	SIRT5 block 19!
O=C(c1cccnc1)N1CC(=O)N2[C@H](CO)[C@H](c3ccc(/C=C/c4ccccc4)cc3)[C@H]2C1	none (no result: ERAP1 inh, FGF22 binding, FN deposit inh)
O=C(c1ccccc1)c1ccccc1C(=O)N1CCOCC1	none (no result: FN deposit inh)
C[C@@H]1CN([C@@H](C)CO)C(=O)c2cccc(NC(=O)Nc3ccc(C(F)(F)F)cc3)c2O[C@@H]1CN(C)C(=O)Nc1cccc2ccccc12	FN deposit inh 36
NNC(=O)c1sc(-c2ccccc2)cc1N	FGF22 binding 44 (no result: PGC1a acetyl inh, FN deposit inh)
C[C@H]1CN([C@@H](C)CO)C(=O)c2c(c3ccccc3n2C)-c2ccccc2CO[C@@H]1CN(C)Cc1cccc2c1OCCCO2	SIRT5 block 19 (no result: FN deposit inh)
CC1(C)CC(=O)C(N=Nc2ccc(F)cc2)=C(O)C1	SIRT5 block 29.8
COc1ccc(S(=O)(=O)/N=C2/C=CC(=O)C(C)=C2C)cc1	none (no result: SIRT5 block, ERAP1 inh, FGF22 binding, FN deposit inh)
CC(=O)Nc1ccc(S(=O)(=O)Oc2cccc(/C=C3\SC(N)=NC3=O)c2)cc1	FGF22 binding 43
CC(C)c1nc2sc3c(NCc4ccccc4)ncnc3c2c2c1COC(C)(C)C2	none (no result: SIRT5 block, ERAP1 inh, FGF22 binding, FN deposit inh)
CS(=O)(=O)Nc1ccc2c(c1)[C@H]1C[C@@H](CC(=O)NCc3ccccc3F)O[C@@H](CO)[C@H]1O2	none
C[C@@H]1CN([C@@H](C)CO)C(=O)c2cc(NC(=O)Nc3ccc(F)cc3)ccc2O[C@H]1CN(C)S(=O)(=O)c1ccc(Cl)cc1	none (no result: FN deposit inh)
COCc1nc2ccccc2n1Cc1ccccc1C	SIRT5 block 38 (no result: FN deposit inh)
O=C(COC(=O)CC1CC2CCC1C2)NCc1ccccc1 (stereo not given)	SIRT5 block 35 (no result: FGF22 binding)
C[C@H](O)C#Cc1cnc2c(c1)C(=O)N([C@@H](C)CO)C[C@H](C)[C@H](CN(C)Cc1ccccn1)O2	none (no result: FN deposit inh)
C[C@@H]1CN([C@@H](C)CO)C(=O)c2cc(NC(=O)c3ccncc3)ccc2O[C@H]1CN(C)Cc1ccc(Cl)c(Cl)c1	none
COc1cccc(NC(=O)C[C@H]2CC[C@H]3[C@H](COc4ccc(NC(=O)C5CCCCC5)cc4C(=O)N3C)O2)c1	none
O=S(=O)(c1ccccc1)N1CC2(C1)[C@@H](c1ccccc1)[C@@H](CO)N2CCC(F)(F)F	none
O=C(Nc1nccs1)[C@H]1[C@H](CO)[C@H]2Cn3c(cccc3=O)[C@@H]1N2C(=O)C1CCC1	none (no result: PGC1a acetyl inh, FN deposit inh)
